We go through 54 sequences from the array DNA melting data of Ke et al. (doi:10.1101/2024.01.08.574731).

The nature of data set [1]: melting temperature; fluorescence melt of hairpins on a sequencing array, two-state fit, raised by 9.35 °C to match UV melts. The following applies: sodium 0.088 M. The method in brief:
(§1)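 Folding enthalpy and melting temperature were estimated with bootstrapped two-state fits and combined across four replicates by inverse-variance weighting, with fitted temperatures raised by 9.35 °C to match UV melts. The data were Cy3 fluorescence of library hairpins, with annealed Cy3 and quencher oligos, on a sequenced MiSeq flow cell in 50 mM Na-HEPES pH 8.0, 25 mM NaCl, imaged in 2.5 °C steps up to 60 °C and normalised to pre-quench Cy3 and control constructs.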

Data set [2] can be described thus: folding enthalpy; higher = less favourable; fluorescence melt of hairpins on a sequencing array, two-state fit. The note with it: sodium 0.088 M. The essentials:
as §1

Regarding GCAATTACGAAAGTATGC (((..(((....)))))), the Tm in data set [1] was 31.1 °C. The folding enthalpy in data set [2] is -20.3 kcal/mol.
The matching figures for GCAATTCCGAAAGGATGC (((..(((....)))))): 38 °C and -21.5 kcal/mol.
The matching figures for GCAATTCGAAAGAAGTGC (((.(((....))).))): 52.4 °C and -34.6 kcal/mol.
The corresponding values for GCACAAGGAAACCTGTGC (((((.(....).))))) are 50.5 °C and -34 kcal/mol.
As for GCACAAGGAAACTTGTAC (.(((((....))))).), the Tm in data set [1] was found to be 32.9 °C. Further, the folding enthalpy in data set [2] is -20.6 kcal/mol.
As for GCACAATCGAAAGATTGC (((..(((....)))))), the Tm in data set [1] came out at 34.5 °C. For the same sequence, in data set [2], the folding enthalpy was -10.3 kcal/mol.
The corresponding values for GCACACACGAAAGTGTGC (((..(((....)))))) are 57.7 °C and -11.6 kcal/mol.
The corresponding values for GCACACGAAAGTGACTGC ((((((....)))..))) are 37.6 °C and -17.9 kcal/mol.
In the case of GCACACGAAAGTGGCTGC ((((((....)))..))), the Tm in data set [1] was determined as 54.3 °C. Moreover, the folding enthalpy in data set [2] was -20.7 kcal/mol.
GCACACGAAAGTGGTTGC ((((((....)))..))): the Tm in data set [1] was 45.9 °C. Besides, in data set [2], the folding enthalpy was -15.5 kcal/mol.
The corresponding values for GCACACGAAAGTGTCTGC ((((((....)))..))) are 42 °C and -15.3 kcal/mol.
The matching figures for GCACACTCGAAAGAGTGC (((..(((....)))))): 38 °C and -9.86 kcal/mol.
The corresponding values for GCACAGAAATGTGC (((((....))))) are 57.2 °C and -33.9 kcal/mol.
As for GCACAGACGAAAGTCTGC (((..(((....)))))), the Tm in data set [1] was 34.5 °C. In data set [2], the folding enthalpy was -8.42 kcal/mol.
Take GCACAGCCGAAAGGCTGC (((..(((....)))))): the Tm in data set [1] is 39.9 °C. Besides, the folding enthalpy in data set [2] was -6.1 kcal/mol.
The corresponding values for GCACAGCGAAAGCAATGC (((..((....))..))) are 37.3 °C and -10.9 kcal/mol.
The corresponding values for GCACAGCGAAAGCATTGC (((..((....))..))) are 38.2 °C and -14.4 kcal/mol.
As to GCACAGCGAAAGCCGCGC ((.(.((....)).).)), the Tm in data set [1] was determined as 46.5 °C. Moreover, the folding enthalpy in data set [2] was -20.3 kcal/mol.
The matching figures for GCACAGCGAAAGCGCTGC (((..((....))..))): 49.2 °C and -14.8 kcal/mol.
As for GCACAGCGAAAGCTATGC (((.(((....))).))), the Tm in data set [1] was 49.5 °C. Besides, the folding enthalpy in data set [2] was -40.8 kcal/mol.
The matching figures for GCACAGCGAAAGCTTAGC ((..(((....)))..)): 31.8 °C and -10.9 kcal/mol.
The corresponding values for GCACAGCGAAAGCTTGC (((.(((....)))))) are 51.5 °C and -20.1 kcal/mol.
Take GCACAGCGAAAGCTTGGC ((..(((....)))..)): the Tm in data set [1] was determined as 47.5 °C. Moreover, the folding enthalpy in data set [2] was -15.4 kcal/mol.
The matching figures for GCACAGGCGAAAGCCTGC (((..(((....)))))): 42.6 °C and -6.09 kcal/mol.
The corresponding values for GCACAGGGAAACCTGCGC ((.((((....)))).)) are 51.8 °C and -44.3 kcal/mol.
The matching figures for GCACAGGGAAACTTGTGC (((((.(....).))))): 52.1 °C and -34.7 kcal/mol.
Take GCACATCGAAAGATATGC (((.(((....))).))): the Tm in data set [1] was found to be 42.9 °C. Moreover, in data set [2], the folding enthalpy is -30.2 kcal/mol.
The corresponding values for GCACATCGAAAGATTGC (((.(((....)))))) are 46 °C and -27.9 kcal/mol.
For GCACATGAAAATGTGC ((((((....)))))), the Tm in data set [1] was 62.4 °C. In data set [2], the folding enthalpy was -39.8 kcal/mol.
The matching figures for GCACATGGAAACACGTGC ((((.((....)).)))): 46.7 °C and -41 kcal/mol.
The matching figures for GCACCAACGAAAGTTTGC (((..(((....)))))): 27.9 °C and -13.5 kcal/mol.
The matching figures for GCACCACGAAAGTGCTGC (((.(((....))).))): 50.5 °C and -25.2 kcal/mol.
On to GCACCAGGAAACCAGTGC ((((..(....)..)))), for which the Tm in data set [1] was found to be 39 °C. In addition, the folding enthalpy in data set [2] was -30.5 kcal/mol.
The matching figures for GCACCCGAAAGGGCGTGC ((((((....)))..))): 51.2 °C and -29.6 kcal/mol.
The corresponding values for GCACCCGAAAGGGGCTGC ((((((....)))..))) are 65.3 °C and -17.9 kcal/mol.
Regarding GCACCCGAAAGGGGGTGC ((((((....)))..))), the Tm in data set [1] is 66.8 °C. Moreover, the folding enthalpy in data set [2] was -21 kcal/mol.
Turning to GCACCCGAAAGGGTATGC ((((((....)))..))), the Tm in data set [1] is 48.3 °C. For the same sequence, the folding enthalpy in data set [2] is -13.9 kcal/mol.
The matching figures for GCACCCGAAAGGGTCTGC ((((((....)))..))): 49.1 °C and -13.3 kcal/mol.
GCACCCGAAAGGGTTGC ((((((....))).))): the Tm in data set [1] stood at 63.3 °C. In data set [2], the folding enthalpy was -22.5 kcal/mol.
The matching figures for GCACCCGGAAACGAGTGC ((((.((....)).)))): 51.6 °C and -48.8 kcal/mol.
For GCACCGCGAAAGCATTGC (((..((....))..))), the Tm in data set [1] worked out at 33.4 °C. For the same sequence, the folding enthalpy in data set [2] was -10.3 kcal/mol.
The matching figures for GCACCGCGAAAGCCGAGC ((.(.((....)).).)): 39 °C and -12.9 kcal/mol.
The matching figures for GCACCGCGAAAGCCGTGC ((((.((....)).)))): 62.2 °C and -31.1 kcal/mol.
The matching figures for GCACCGCGAAAGCGCGGC ((..(((....)))..)): 45 °C and -11 kcal/mol.
In the case of GCACCGCGAAAGCTGGGC ((.(.((....)).).)), the Tm in data set [1] stood at 57.5 °C. In addition, in data set [2], the folding enthalpy was -19.1 kcal/mol.
On to GCACCGCGAAAGCTTTGC (((..((....))..))), for which the Tm in data set [1] was found to be 36.2 °C. In addition, the folding enthalpy in data set [2] was -12 kcal/mol.
Regarding GCACCGGGAAACCAGCGC ((.(.((....)).).)), the Tm in data set [1] came to 37.4 °C. Moreover, in data set [2], the folding enthalpy is -20.7 kcal/mol.
For the sequence GCACCTACGAAAGTATGC (((..(((....)))))), the Tm in data set [1] stood at 27.3 °C. The folding enthalpy in data set [2] is -13.5 kcal/mol.
The corresponding values for GCACCTCGAAAGAGTTGC (((.(((....))).))) are 48.6 °C and -28.1 kcal/mol.
GCACCTGGAAACGGGTGC (((((.(....).))))): in data set [1], the Tm was 60.9 °C. The folding enthalpy in data set [2] was -48 kcal/mol.
The matching figures for GCACGAACGAAAGTTTGC (((..(((....)))))): 33.5 °C and -17.1 kcal/mol.
The matching figures for GCACGACGAAAGTCCTGC (((.(((....))).))): 45.6 °C and -26.8 kcal/mol.
The corresponding values for GCACGAGGAAACCCGTGC (((((.(....).))))) are 58.2 °C and -45.2 kcal/mol.
In the case of GCACGAGGAAACTCACGC ((..(((....)))..)), the Tm in data set [1] turned out to be 31.7 °C. The folding enthalpy in data set [2] is -22.7 kcal/mol.
